Source: PubChem (Broad Institute)
PDI inh = blocks human protein disulfide isomerase activity | P07237 | inhibition, % at 10 µM | PDI insulin aggregation turbidity, A650, 90 min | actives 0.052% (n = 350,000) | AID 588391;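 active = mean inhibition across replicates of 30% or more, whatever share of single replicates reach that level; inconclusive = mean inhibition below 30% while every single replicate reaches 30%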
HIV Env fusion = blocks HIV Env-driven cell-cell fusion. HeLa-JRFL Env/CEM21 cell fusion, luciferase. inhibition, % at 12.3 µM. actives 1.1% (n = 360,000);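 active = mean replicate inhibition score of at least 50 and every replicate individually at or above 50; inconclusive = only one of the two criteria met; inactive = mean below 50 and not all replicates reaching 50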;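 note: 0% = plate neutral controls and 100% = maraviroc near 300 nM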
FN deposit inh = fibronectin deposition inhibition. actives 0.086% (n = 350,000). AH1F fibroblasts, Alexa488-fibronectin deposition fluorescence, overnight. inhibition, % at 12.6 µM. AID 743247;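 active = mean inhibition across replicates of 30% or more, regardless of how many single replicates reach that level; inconclusive = mean under 30% yet at least half of replicates reach 30%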;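 note: positive control wells lacked labelled fibronectin entirely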
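Assay system: AH1F fibroblasts / Quantity: 10000 cells per well / Medium: DMEM plus 2% serum, read in PBS / Reagent: labelled fibronectin 24 nM / Dosing: single dose, pinned / Times: 1 h cell attachment, overnight exposure to compound and label / Signal: fluorescence, ex 485 nm, em 525 nm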
ERp5 inh = blocks human ERp5 reductase activity on insulin. Q15084. ERp5 insulin aggregation, absorbance 650 nm, 90 min. inhibition, % at 9.99 µM. actives 0.05% (n = 350,000);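 active = mean replicate inhibition above about 25%, with every replicate also reaching it, limit read from the data, passing the limit was not always enough; inconclusive = only one of those two criteria met; inactive = neither criterion met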
Target sequence (Q15084 whole entry, looked up): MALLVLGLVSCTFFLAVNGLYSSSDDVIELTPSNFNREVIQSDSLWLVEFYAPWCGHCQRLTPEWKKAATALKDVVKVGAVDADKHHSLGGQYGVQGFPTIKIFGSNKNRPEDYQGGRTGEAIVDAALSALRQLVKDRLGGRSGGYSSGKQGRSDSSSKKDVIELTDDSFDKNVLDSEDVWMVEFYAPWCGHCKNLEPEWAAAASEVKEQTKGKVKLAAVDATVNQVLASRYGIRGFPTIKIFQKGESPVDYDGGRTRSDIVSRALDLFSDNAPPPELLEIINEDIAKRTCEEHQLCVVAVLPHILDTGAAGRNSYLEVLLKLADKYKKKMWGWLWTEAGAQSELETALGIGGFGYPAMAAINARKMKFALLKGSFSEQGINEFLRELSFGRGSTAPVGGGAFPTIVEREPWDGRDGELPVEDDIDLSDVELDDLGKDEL
GSIS activator = primary screen for activators of insulin secretion dependent on glucose, INS-1E cells, GLuc reporter luminescence. INS-1E GLuc reporter insulin secretion, 2-3 h. activation, % at 16.6 µM. actives 0.61% (n = 370,000);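 active = lowest replicate activation of at least 40%, so every replicate reaches that level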;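 note: 0% = median of neutral control wells and 100% = median of IBMX positive control wells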
Numbers without * were called inactive; ? = inconclusive; . = not tested or not shown; [ ] = remark or other dose. Only some compounds are listed: those with a hit (about 1.4% of all), similar ones and a draw of the others.

SMILES	PDI inh	HIV Env fusion	FN deposit inh	ERp5 inh	GSIS activator
O=[N+]([O-])c1ccc(O)c(C(C#Cc2ccccc2)N2CCOCC2)c1 (stereo not given)	3	89*	11	2	-14
C[C@@H]1CN([C@H](C)CO)S(=O)(=O)c2ccc(-c3ccc(C#N)cc3)cc2O[C@H]1CN(C)C	.	-15[16.7 µM]	.	-4	48*
OC(c1ccccc1)(c1ccccc1)C1CCN(CCCOc2ccc(-c3ccc(F)cc3F)cc2)CC1	.	63*	4	2	249*
O=C(c1cccc(C(F)(F)F)c1)N1CCCC1	-2	.	.	-3	-14
CCCNC(=O)C[C@@H]1C[C@H]2c3cc(NS(C)(=O)=O)ccc3O[C@H]2[C@H](CO)O1	.	.	-8	.	-2
CN(C)CCCn1c(=S)[nH]c2ccccc2c1=O	14	5	14	4	-6
Cc1cc(SCCC(=O)O)nc2ccccc12	5	.	.	.	.
COCC(=O)N1CC2(C1)[C@H](c1ccc(-c3ccc(F)cc3)cc1)[C@H](CO)N2C(C)=O	.	.	.	-4	-11
O=C(Nc1ccc(Cl)c(Cl)c1)N[C@H]1CC[C@H](CCn2cc(C3CCCCC3)nn2)O[C@H]1CO	.	2[16.7 µM]	-8	1	0
O=C(Nc1cccc(Cl)c1)N[C@@H]1CC[C@H](CCNC(=O)C2CC2)O[C@H]1CO	.	8[16.7 µM]	-6	-1	5
CC[C@@]12C(=O)N(c3cccc(F)c3)C(=O)N1[C@H](c1ccc(Br)cc1)[C@@H]1C(=O)N(C(C)(C)C)C(=O)[C@@H]12	-2	98*	0	.	-5
Cc1nn(Cc2ccc(Cl)cc2)c(C)c1NC(=O)c1noc2c1CCCCC2	-1	.	.	-2	.
CCn1c(O)c(/C=C2\C=NN=C2c2ccccc2)sc1=S	0	3	-3	1	-5
Cc1csc(SCC(=O)c2c(N)n(CC(C)C)c(=O)n(C)c2=O)n1	0	90*	-3	.	-17
CCc1nc2n[nH]c(N)c2c2c1CCCC2	-10	.	.	.	121*
CSc1nc(Cl)c(Cc2ccc(OC(C)C)cc2)c(N2CCOCC2)n1	-5	.	.	.	-16
CSc1nsc(SCC(=O)Nc2ccc(O)c(C(=O)O)c2)n1	-3	-9	10	2	40*
CC(C)NC(=O)Nc1ccc2c(c1)C(=O)N([C@@H](C)CO)C[C@@H](C)[C@@H](CN(C)C(=O)Nc1ccc(F)cc1)OCCCC[C@@H](C)O2	.	80*[16.7 µM]	13	-2	19
CS(=O)(=O)c1cnc(-c2ccccc2)nc1Oc1ccc(F)cc1	-7	.	.	.	65*
C=CCN(Cc1ccc(OC)c(OC)c1)C(=O)N1CCOCC1	22	-3	-1	11	53*
COc1ccc(C(CCN(Cc2ccc(OC)c(OC)c2)C(C)=O)c2ccccc2)cc1 (stereo not given)	14	18	.	-6	-14
c1ccc(CCn2nnc3ccccc32)cc1	-4	-19	-15	0	22
O=C(/C=C\c1cn(-c2ccccc2)nc1-c1ccccc1)Nc1nccs1	-8	0	2	.	47*
Cc1cccc(Cn2ccc(-c3ccc(Cl)cc3)c(C#N)c2=O)c1	0	.	.	.	95*
C[C@@H]1O[C@@H](OC[C@H]2O[C@@H](Oc3cc(O)c4c(=O)cc(-c5ccc(O)c(O)c5)oc4c3)[C@H](O)[C@@H](O)[C@@H]2O)[C@H](O)[C@H](O)[C@H]1O	4	.	.	.	.
SMILES	PDI inh	HIV Env fusion	FN deposit inh	ERp5 inh	GSIS activator
CC1CC(NS(=O)(=O)c2cc3c4c(c2)CCN4C(=O)CC3)CC(C)(C)C1 (stereo not given)	3	61*	1	-3	-2
CCCCOC(=O)c1cc(=O)[nH]c2ccccc12	4	.	.	-7	58*
O=C(CSc1nc2ccccc2c(=O)n1Cc1ccc(Cl)cc1)NCc1cccs1	-8	70*	.	-5	4
C[C@H]1CN([C@@H](C)CO)C(=O)c2cccc(NS(=O)(=O)c3cn(C)cn3)c2O[C@@H]1CN(C)S(=O)(=O)c1cn(C)cn1	.	-2[16.7 µM]	.	15	14
COc1cc2cnc(-c3ccsc3)cc2cc1OC	-5	-10	11	9	50*
COc1ccc(S(=O)(=O)Nc2ccc3c(c2)C(=O)N([C@H](C)CO)C[C@@H](C)[C@@H](CN(C)C(=O)NC2CCCCC2)OCCCC[C@@H](C)O3)cc1	.	-55[16.7 µM]	-14	-4	-50
O=C(CN1CCN(Cc2ccc(Cl)cc2)C1=O)NCCCN1CCN(c2ccc(F)cc2)CC1	-7	68*	-1	.	-27
COCC#Cc1cnc2c(c1)C(=O)N([C@@H](C)CO)C[C@H](C)[C@H](CN(C)Cc1ccc(-c3ccccc3)cc1)O2	.	6[16.7 µM]	.	.	-19
CC(C)CC#Cc1ccc2c(c1)O[C@@H](CN(C)Cc1ccccn1)[C@H](C)CN([C@H](C)CO)S2(=O)=O	.	91*[16.7 µM]	2	5	-17
CO[C@H]1CN(C)C(=O)c2cc(NC(=O)C3CCC3)ccc2OC[C@@H](C)N(C)C[C@@H]1C	.	9[16.7 µM]	-5	4	6
COc1ccccc1NC(=O)N[C@H]1CC[C@@H](CCNS(=O)(=O)c2ccccc2)O[C@H]1CO	.	-8[16.7 µM]	.	1	13
O=C(N/N=C/c1ccc(-n2ccnc2)cc1)c1cccs1	4	75*	.	-1	8
C[C@H]1CCCCO[C@H](CN(C)Cc2ccc3c(c2)OCO3)[C@@H](C)CN([C@@H](C)CO)C(=O)c2cc(NC(=O)CCCN(C)C)ccc2O1	.	-15[16.7 µM]	.	-6	18
COCC(=O)N(C)C[C@H]1Oc2ncc(Br)cc2C(=O)N([C@@H](C)CO)C[C@@H]1C	.	-12[16.7 µM]	.	-8	-3
Cc1cc(Cl)ccc1OCC(=O)NCCCN1CCOCC1	2	.	.	.	.
O=C(CCc1ccc(S(=O)(=O)N2CCOCC2)cc1)Nc1nc(COc2ccccc2)cs1	-8	80*	-1	.	-7
C[C@H](CO)N1C[C@H](C)[C@@H](CN(C)Cc2ccc(F)cc2)Oc2ncc(-c3ccc(F)cc3)cc2C1=O	.	3[16.7 µM]	-9	.	0
CCSc1nnc(NC(=O)c2csc(C)c2)s1	-6	-69	11	.	99*
O=C(Nc1cc(C(F)(F)F)ccc1N1CCOCC1)C1=NN(c2ccccc2)C(=O)CC1	7	-3	0	-1	-13
CCOC(=O)C1C(=O)C=C(c2cccs2)CC1c1ccccc1 (stereo not given)	1	34	1	8	.
